In ChEMBL document CHEMBL2390871, “Exploring the anticancer potential of pyrazolo[1,2-a]benzo[1,2,3,4]tetrazin-3-one derivatives: the effect on apoptosis induction, cell cycle and proliferation” (Eur J Med Chem, 2013):
Active and inactive are the calls of the source. The rule behind the calls is not given here.

Tests used:
[1] = tested on: HOP-92; test: Cytotoxicity against human HOP92 cells assessed as growth at 10 uM after 48 hrs by sulforhodamine B assay; assay type: functional; settings: HOP-92, 48 h, read-out: Activity
Outline: (§1)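 NCI-60 one-dose screen at 10 µM. Cells in RPMI 1640 with 5% FBS and 2 mM L-glutamine were plated at 5000–40,000/well and preincubated 24 h. Drug was then applied for 48 h at 37 °C, 5% CO₂. Adherent cells were fixed with cold TCA (10% final) and stained with SRB. Growth % is relative to the no-drug control and the time-zero cell number; negative values indicate lethality.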

[2] = tested on: MOLT-4; test: Cytotoxicity against human MOLT4 cells assessed as growth at 10 uM after 48 hrs by sulforhodamine B assay; assay type: functional; settings: MOLT-4, 48 h, read-out: Activity; outline: as §1
[3] = tested on: SW-620; test: Cytotoxicity against human SW620 cells assessed as growth at 10 uM after 48 hrs by sulforhodamine B assay; assay type: functional; settings: SW-620, 48 h, read-out: Activity; outline: as §1
[4] = tested on: CCRF-CEM; test: Cytotoxicity against human CCRF-CEM cells assessed as growth at 10 uM after 48 hrs by sulforhodamine B assay; assay type: functional; settings: read-out: Activity; outline: as §1
[5] = tested on: NCI-H292; test: Cytotoxicity against human NCI-H292 cells after overnight incubation by MTT assay; assay type: functional, cell-based
Outline: (§2)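 MTT (5 mg/ml) was added for 3 h at 37 °C, formazan dissolved in DMSO, and absorbance read at 540 nm. Viability is relative to untreated cells (100%), fitted to a four-parameter Hill equation. IC50 is 50% formazan formation versus drug-free control. Triplicates, at least three independent experiments.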

[6] = tested on: SNB-75; test: Cytotoxicity against human SNB75 cells assessed as growth at 10 uM after 48 hrs by sulforhodamine B assay; assay type: functional; settings: SNB-75, 48 h, read-out: Activity; outline: as §1
[7] = tested on: COLO 205; test: Cytotoxicity against human COLO205 cells assessed as growth at 10 uM after 48 hrs by sulforhodamine B assay; assay type: functional; settings: COLO 205, 48 h, read-out: Activity; outline: as §1
[8] = tested on: PC-3; test: Cytotoxicity against human PC3 cells assessed as growth at 10 uM after 48 hrs by sulforhodamine B assay; assay type: functional; settings: PC-3, 48 h, read-out: Activity; outline: as §1
[9] = tested on: T47D; test: Cytotoxicity against human T47D cells assessed as growth at 10 uM after 48 hrs by sulforhodamine B assay; assay type: functional; settings: read-out: Activity; outline: as §1
[10] = tested on: SK-MEL-2; test: Cytotoxicity against human SK-MEL-2 cells assessed as growth at 10 uM after 48 hrs by sulforhodamine B assay; assay type: functional; settings: SK-MEL-2, 48 h, read-out: Activity; outline: as §1
[11] = tested on: NCI-H522; test: Cytotoxicity against human NCI-H522 cells assessed as growth at 10 uM after 48 hrs by sulforhodamine B assay; assay type: functional; settings: NCI-H522, 48 h, read-out: Activity; outline: as §1
[12] = Cytotoxicity against human LAN5 cells after overnight incubation by MTT assay; assay type: functional, cell-based; settings: LA-N-5; outline: as §2
[13] = tested on: HeLa; test: Induction of mitochondrial membrane depolarization in human HeLa cells at < 10 uM after overnight incubation by FACS analysis; assay type: functional, cell-based
Outline: (§3)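 HeLa cells (175,000/well) were incubated overnight with serial drug concentrations. They were washed with PBS, incubated 30 min at 37 °C in Krebs Ringer buffered saline, detached, and collected in buffer with 1% FCS. At least 2 × 10⁴ cells were analysed by flow cytometry, with the TMRM signal read on FL2. Depolarization was gated on cells treated overnight with staurosporine as positive control, and the untreated-cell signal was subtracted. Triplicates, replicated twice.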

[14] = tested on: HeLa; test: Cytotoxicity against human HeLa cells after overnight incubation by MTT assay; assay type: functional, cell-based; outline: as §2
[15] = Cytotoxicity against human 16HBE cells after overnight incubation by MTT assay; assay type: functional, cell-based; settings: 16HBE14o-; outline: as §2
[16] = tested on: Caco-2; test: Cytotoxicity against human Caco2 cells after overnight incubation by MTT assay; assay type: functional, cell-based; outline: as §2
[17] = tested on: UO-31; test: Cytotoxicity against human UO31 cells assessed as growth at 10 uM after 48 hrs by sulforhodamine B assay; assay type: functional; settings: UO-31, 48 h, read-out: Activity; outline: as §1
[18] = tested on: MCF7; test: Cytotoxicity against human MCF7 cells after overnight incubation by MTT assay; assay type: functional, cell-based; outline: as §2
[19] = tested on: HeLa; test: Cell cycle arrest in human HeLa cells assessed as accumulation at S phase at 50 uM after 72 hrs by propidium iodide staining-based FACS analysis; assay type: functional
Outline: (§4)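 HeLa cells (1 × 10⁶) exposed 72 h to 5, 10, 25 or 50 µM of each compound. Cells were washed, trypsinized, fixed in chilled 70% ethanol on ice for more than 2 h, and stained with propidium iodide for 15 min at 37 °C in the dark. Cell-cycle phase distribution was read by flow cytometry against untreated control cells.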

[20] = tested on: HeLa; test: Cell cycle arrest in human HeLa cells assessed as accumulation at sub-G0/G1 phase at 50 uM after 72 hrs by propidium iodide staining-based FACS analysis; assay type: functional; outline: as §4
[21] = tested on: HeLa; test: Induction of mitochondrial membrane depolarization in human HeLa cells after overnight incubation by FACS analysis; assay type: functional, cell-based; outline: as §3
[22] = tested on: HeLa; test: Induction of mitochondrial membrane depolarization in human HeLa cells at 3 to 8 uM after overnight incubation by FACS analysis; assay type: functional, cell-based; outline: as §3
[23] = tested on: IGROV-1; test: Cytotoxicity against human IGROV1 cells assessed as growth at 10 uM after 48 hrs by sulforhodamine B assay; assay type: functional; settings: IGROV-1, 48 h, read-out: Activity; outline: as §1
[24] = tested on: HeLa; test: Induction of mitochondrial membrane depolarization in human HeLa cells at 3 to 4 uM after overnight incubation by FACS analysis; assay type: functional, cell-based; outline: as §3
[25] = tested on: HeLa; test: Cell cycle arrest in human HeLa cells assessed as accumulation at sub-G0/G1 phase at 5 to 50 uM after 72 hrs by propidium iodide staining-based FACS analysis; assay type: functional; outline: as §4
[26] = tested on: HeLa; test: Cell cycle arrest in human HeLa cells assessed as accumulation at G1 phase at 5 to 50 uM after 72 hrs by propidium iodide staining-based FACS analysis; assay type: functional; outline: as §4
[27] = tested on: HeLa; test: Induction of mitochondrial membrane depolarization in human HeLa cells at 1 uM after overnight incubation by FACS analysis; assay type: functional, cell-based; outline: as §3

Structure (SMILES)	growth at 10 µM [1] [%]	growth at 10 µM [2] [%]	growth at 10 µM [3] [%]	growth at 10 µM [4] [%]	IC50 [5] [µM]	growth at 10 µM [6] [%]	growth at 10 µM [7] [%]	growth at 10 µM [8] [%]	growth at 10 µM [9] [%]	growth at 10 µM [10] [%]	growth at 10 µM [11] [%]	IC50 [12] [µM]	IC50 [14] [µM]	IC50 [15] [µM]	IC50 [16] [µM]	growth at 10 µM [17] [%]	IC50 [18] [µM]	other results
Cc1cc(=O)n2nnc3cc(C#N)ccc3n12	103	95	110	100	43.6	96	104	101	91	99	97	28.2	27	46.7	37.1	105	35.9	Activity [13]: Active
Cc1cc(=O)n2nnc3cc(Cl)c(Cl)cc3n12	101	59	23	23	28.2	96	-64	94	76	102	54	25.7	14.8	13.5	25.7	81	13.9	Activity [19]: 19.4%; Activity [20]: 25.4%; EC50 [21]: 3 µM
Cc1ccc2c(c1)nnn1c(=O)cc(C)n21					25.1							93.3	15.4	36.3	50.2		42.6	Activity [22]: Active
Cc1cc2nnn3c(=O)cc(C)n3c2cc1C	93	82	94	19	23.4	89	66	100	97	96	97	95.5	13.2	38.9	46.8	84	46.7	Activity [19]: 10%; Activity [20]: 18%; growth at 10 µM [23]: 91%; Activity [24]: Active
Cc1cc(=O)n2nnc3ccc(Cl)cc3n12					25.1							48.9	15.8	27.5	34.6		29.5	
Cc1cc(=O)n2nnc3cc(Cl)ccc3n12					23.4							31.6	14.8	17.7	24		20.5	EC50 [21]: 5 µM
Cc1cc(=O)n2nnc3cc(C(F)(F)F)ccc3n12	94	91	118	103	> 100	116	108	101	115	99	97	15.1	> 100	30.9	> 100	84	> 100	Activity [25]: 7.2%; Activity [26]: -12%; Activity [27]: Active
